Test results taken from ChEMBL document CHEMBL1151946, “Doxazosin-related alpha1-adrenoceptor antagonists with prostate antitumor activity” (J Med Chem, 2009).
Activity calls are given as the source filed them. The rule behind the calls is not given here.

How the values were obtained:
PC-3 [1] = assay: Cytotoxicity against human PC3 cells after 72 hrs by CellTitter-Glo luminescent cell viability assay; assay type: functional, cell-based; settings: PC-3, 72 h
[2] = molecular target: T1, Alpha-1A adrenergic receptor (Rattus norvegicus) (UniProt P43140); assay: Antagonist activity at rat alpha1A adrenoceptor assessed as inhibition if norepinephrine-induced contraction of vas deference; assay type: functional
T1 sequence (whole entry): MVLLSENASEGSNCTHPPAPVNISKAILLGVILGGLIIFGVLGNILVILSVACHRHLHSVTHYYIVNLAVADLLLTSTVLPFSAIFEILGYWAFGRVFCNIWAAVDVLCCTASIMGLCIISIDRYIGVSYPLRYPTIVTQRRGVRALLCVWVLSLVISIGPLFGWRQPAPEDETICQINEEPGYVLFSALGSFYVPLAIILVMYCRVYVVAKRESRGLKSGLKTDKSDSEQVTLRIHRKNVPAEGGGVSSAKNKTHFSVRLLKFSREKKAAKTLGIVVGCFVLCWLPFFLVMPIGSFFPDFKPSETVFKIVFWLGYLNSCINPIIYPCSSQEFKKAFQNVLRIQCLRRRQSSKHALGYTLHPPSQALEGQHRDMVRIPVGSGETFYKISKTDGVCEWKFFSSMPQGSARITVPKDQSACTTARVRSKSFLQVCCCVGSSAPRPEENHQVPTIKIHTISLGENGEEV
How it was run: (§1)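 Isolated rat tissue contraction assay. The α1A response used vas deferens with (-)-noradrenaline as agonist, α1D used thoracic aorta with (-)-noradrenaline, and α1B used spleen with (-)-phenylephrine. pA2 values are means ± SEM over three antagonist concentrations, each tested at least four times. Where the Schild slope differed from unity, pKB was calculated by van Rossum at the lowest antagonist concentration giving log(CR−1) ≥0.5.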

LNCaP [3] = assay: Cytotoxicity against human LNCAP cells after 72 hrs by CellTitter-Glo luminescent cell viability assay; assay type: functional, cell-based
[4] = molecular target: T2, Alpha-1D adrenergic receptor (Homo sapiens, UniProt P25100); assay: Displacement of [3H]prazosin from human Alpha-1D adrenoceptor expressed in CHO cells; assay type: cell-based
T2 sequence (P25100 whole entry): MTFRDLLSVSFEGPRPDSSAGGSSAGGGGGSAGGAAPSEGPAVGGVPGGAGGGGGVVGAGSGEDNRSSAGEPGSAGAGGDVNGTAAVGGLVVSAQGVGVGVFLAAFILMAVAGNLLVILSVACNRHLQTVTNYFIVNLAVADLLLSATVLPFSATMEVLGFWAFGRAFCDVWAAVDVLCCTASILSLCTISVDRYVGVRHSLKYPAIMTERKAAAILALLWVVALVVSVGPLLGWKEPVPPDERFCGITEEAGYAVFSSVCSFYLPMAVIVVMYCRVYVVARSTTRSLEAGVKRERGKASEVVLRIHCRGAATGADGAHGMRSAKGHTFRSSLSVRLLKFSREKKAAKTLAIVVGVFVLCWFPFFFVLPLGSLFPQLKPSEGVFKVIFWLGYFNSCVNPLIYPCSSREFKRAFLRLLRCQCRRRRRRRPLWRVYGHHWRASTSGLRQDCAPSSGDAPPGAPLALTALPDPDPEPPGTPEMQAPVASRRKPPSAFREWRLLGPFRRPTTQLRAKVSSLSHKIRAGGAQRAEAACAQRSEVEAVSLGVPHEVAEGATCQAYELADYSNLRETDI
How it was run: (§2)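 Radioligand competition binding used [3H]prazosin on membranes of CHO cells expressing human α1a, α1b or α1d adrenoceptor. IC50 values were converted to pKi by the Cheng-Prusoff equation. Data come from two to three experiments run in triplicate, agreeing within ±20%.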

DU-145 [5] = assay: Cytotoxicity against human DU145 cells after 72 hrs by CellTitter-Glo luminescent cell viability assay; assay type: functional, cell-based; settings: DU-145, 72 h
LNCaP [6] = assay: Induction of apoptosis in human LNCAP cells assessed as caspase 3/7 activation after 24 hrs Caspase-Glo 3/7 assay; assay type: functional, cell-based; settings: lncap
NHDF [7] = assay: Cytotoxicity against human NHDF cells after 72 hrs by CellTitter-Glo luminescent cell viability assay; assay type: functional, cell-based
[8] = molecular target: T3, Alpha-1D adrenergic receptor (Rattus norvegicus) (UniProt P23944); assay: (§3) Antagonist activity at rat Alpha-1D adrenoceptor assessed as inhibition if norepenephrine-induced contraction of thoracic aorta; assay type: functional, tissue-based; how it was run: as §1
T3 sequence (whole entry): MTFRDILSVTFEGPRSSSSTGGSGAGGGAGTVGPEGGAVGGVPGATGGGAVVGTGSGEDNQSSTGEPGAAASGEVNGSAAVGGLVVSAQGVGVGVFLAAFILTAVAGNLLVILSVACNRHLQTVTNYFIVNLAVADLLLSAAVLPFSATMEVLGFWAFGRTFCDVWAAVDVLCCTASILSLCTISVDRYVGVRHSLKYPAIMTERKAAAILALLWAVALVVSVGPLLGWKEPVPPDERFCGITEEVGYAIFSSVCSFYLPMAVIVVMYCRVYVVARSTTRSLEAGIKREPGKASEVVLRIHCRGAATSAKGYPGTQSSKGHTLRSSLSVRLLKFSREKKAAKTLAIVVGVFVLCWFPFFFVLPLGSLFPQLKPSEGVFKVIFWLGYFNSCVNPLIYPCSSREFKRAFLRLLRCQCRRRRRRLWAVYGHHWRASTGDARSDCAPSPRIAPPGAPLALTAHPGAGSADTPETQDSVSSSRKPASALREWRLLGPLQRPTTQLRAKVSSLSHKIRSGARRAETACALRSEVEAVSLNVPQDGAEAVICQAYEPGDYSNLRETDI

[9] = molecular target: T4, Alpha-1B adrenergic receptor (Rattus norvegicus) (UniProt P15823); assay: Antagonist activity at rat Alpha-1B adrenoceptor assessed as inhibition if phenylephrine-induced contraction of spleen; assay type: functional, tissue-based; how it was run: as §1
T4 sequence (whole entry): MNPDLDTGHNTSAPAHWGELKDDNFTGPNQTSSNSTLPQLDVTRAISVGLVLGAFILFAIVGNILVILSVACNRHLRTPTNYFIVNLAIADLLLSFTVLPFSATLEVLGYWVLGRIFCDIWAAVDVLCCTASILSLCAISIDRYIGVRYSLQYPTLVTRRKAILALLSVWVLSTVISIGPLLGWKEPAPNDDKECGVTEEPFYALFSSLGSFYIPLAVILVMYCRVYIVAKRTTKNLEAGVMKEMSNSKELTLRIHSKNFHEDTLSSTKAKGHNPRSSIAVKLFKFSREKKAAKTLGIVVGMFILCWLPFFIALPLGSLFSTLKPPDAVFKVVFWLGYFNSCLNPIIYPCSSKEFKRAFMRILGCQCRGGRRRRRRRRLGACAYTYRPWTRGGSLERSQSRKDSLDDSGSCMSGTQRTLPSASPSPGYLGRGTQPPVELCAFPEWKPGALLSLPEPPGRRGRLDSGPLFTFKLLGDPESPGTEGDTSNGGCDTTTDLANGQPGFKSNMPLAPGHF

DU-145 [10] = assay: Induction of apoptosis in human DU145 cells assessed as caspase 3/7 activation after 24 hrs Caspase-Glo 3/7 assay; assay type: functional, cell-based; settings: du-145
[11] = molecular target: T5, Alpha-1A adrenergic receptor (Homo sapiens, UniProt P35348); assay: Displacement of [3H]prazosin from human alpha1A adrenoceptor expressed in CHO cells; assay type: cell-based; how it was run: as §2
T5 sequence (P35348 whole entry): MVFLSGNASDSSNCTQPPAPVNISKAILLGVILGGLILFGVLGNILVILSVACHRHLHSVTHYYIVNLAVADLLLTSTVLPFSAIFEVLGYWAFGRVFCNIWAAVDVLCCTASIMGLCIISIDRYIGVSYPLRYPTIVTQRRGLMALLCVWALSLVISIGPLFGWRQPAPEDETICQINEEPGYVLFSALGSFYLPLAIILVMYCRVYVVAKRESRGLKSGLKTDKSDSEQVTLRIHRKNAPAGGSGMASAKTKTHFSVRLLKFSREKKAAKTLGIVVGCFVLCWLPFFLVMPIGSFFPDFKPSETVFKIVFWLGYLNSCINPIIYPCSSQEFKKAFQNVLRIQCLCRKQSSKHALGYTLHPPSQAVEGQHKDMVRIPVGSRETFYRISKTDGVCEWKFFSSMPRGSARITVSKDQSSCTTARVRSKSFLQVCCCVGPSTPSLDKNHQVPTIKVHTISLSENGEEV

NHDF [12] = assay: Induction of apoptosis in human NHDF cells assessed as caspase 3/7 activation after 24 hrs Caspase-Glo 3/7 assay; assay type: functional, cell-based
PC-3 [13] = assay: Induction of apoptosis in human PC3 cells assessed as caspase 3/7 activation after 24 hrs by Caspase-Glo 3/7 assay; assay type: functional, cell-based; settings: PC-3, 24 h
[14] = molecular target: T6, Alpha-1B adrenergic receptor (Homo sapiens, UniProt P35368); assay: Displacement of [3H]prazosin from human Alpha-1B adrenoceptor expressed in CHO cells; assay type: cell-based; how it was run: as §2
T6 sequence (P35368 whole entry): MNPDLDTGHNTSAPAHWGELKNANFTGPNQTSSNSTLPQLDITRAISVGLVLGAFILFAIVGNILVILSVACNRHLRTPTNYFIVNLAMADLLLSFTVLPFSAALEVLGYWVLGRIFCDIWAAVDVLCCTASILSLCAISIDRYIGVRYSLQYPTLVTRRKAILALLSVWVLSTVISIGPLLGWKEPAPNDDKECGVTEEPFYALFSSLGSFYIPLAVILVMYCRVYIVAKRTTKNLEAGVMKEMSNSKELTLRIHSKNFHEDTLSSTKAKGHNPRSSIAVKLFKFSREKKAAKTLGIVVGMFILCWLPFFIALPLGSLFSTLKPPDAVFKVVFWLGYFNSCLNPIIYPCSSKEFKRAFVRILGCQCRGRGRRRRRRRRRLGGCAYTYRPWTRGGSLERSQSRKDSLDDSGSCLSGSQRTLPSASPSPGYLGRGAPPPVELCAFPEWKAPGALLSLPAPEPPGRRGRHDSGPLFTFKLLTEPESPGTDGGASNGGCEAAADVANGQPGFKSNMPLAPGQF

PC-3 [15] = assay: Antiangiogenic activity in human PC3 cells xenografted in NU/NU mouse assessed as reduction vascularization at 1 mg/kg by immunohistochemistry; assay type: functional, organism-based; design: dose 1 mg/kg
How it was run: (§4)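 Vascularization of PC-3 flank tumors from nude mice dosed orally was assessed by immunohistochemistry with rat anti-mouse CD31 monoclonal antibody as endothelial marker. Doses were 0.3, 1 and 3 mg/kg.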

PC-3 [16] = assay: Induction of apoptosis in human PC3 cells xenografted in NU/NU mouse assessed as DNA fragmentation at 0.3 to 3 mg/kg by agarose gel electrophoresis; assay type: functional, organism-based
How it was run: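 DNA from PC-3 subcutaneous tumors of orally treated nude mice was run on an electrophoretic gel. Apoptosis was scored as a DNA ladder pattern.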

PC-3 [17] = assay: Antiangiogenic activity in human PC3 cells xenografted in NU/NU mouse assessed as reduction vascularization at 3 mg/kg by immunohistochemistry; assay type: functional, organism-based; design: dose 3 mg/kg; how it was run: as §4
[18] = molecular target: T7, Alpha-1D adrenergic receptor (Rattus norvegicus, UniProt P23944); assay: as §3; assay type: functional, tissue-based; settings: read-out: pA2 (converted); how it was run: as §1
T7 sequence (P23944 whole entry): T3 sequence (whole entry)

PC-3 [19] = assay: Antiangiogenic activity in human PC3 cells xenografted in NU/NU mouse assessed as reduction vascularization at 0.3 mg/kg by immunohistochemistry; assay type: functional, organism-based; design: dose 0.3 mg/kg; how it was run: as §4
PC-3 [20] = assay: Antitumor activity against human PC3 cells xenografted in NU/NU mouse after 21 days; assay type: functional
How it was run: (§5)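 Male nude mice carried subcutaneous left-flank tumors from injected PC-3 cells. Drug was given orally once daily for 21 consecutive days. There were five groups of six mice, treated and control. Tumor growth is reported as mean ± SEM, analysed by ANOVA and Student t-test against control.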

PC-3 [21] = assay: Antitumor activity against human PC3 cells xenografted in NU/NU mouse at 0.3 mg/kg, po after 21 days relative to control; assay type: functional; how it was run: as §5

Structure (SMILES)	IC50 (PC-3 [1]) [nM]	pKb [2]	IC50 (LNCaP [3]) [nM]	Ki [4] [nM]	IC50 (DU-145 [5]) [nM]	EC50 (LNCaP [6]) [nM]	IC50 (NHDF [7]) [nM]	pKb [8]	pKb [9]	EC50 (DU-145 [10]) [nM]	Ki [11] [nM]	EC50 (NHDF [12]) [nM]	EC50 (PC-3 [13]) [nM]	Ki [14] [nM]	other results
COc1cc2nc(N(C)CCCCCCN(C)C(=O)C3COc4ccccc4O3)nc(N)c2cc1OC (stereo not given)	8400	8.51	4610	1.58	9250	10000	9800	8.64	8.35	10000	1.86	10000	10000	0.933	
COc1cc2nc(N3CCN(C(=O)C4COc5ccccc5O4)[C@H]4CCCC[C@@H]43)nc(N)c2cc1OC (relative stereo)	> 10000	5.88	9750	26.3	> 10000	10000	> 10000	6.88	7.14	10000	81.3	10000	10000	22.4	
COc1cc2nc(N3CCN(C(=O)C4COc5ccccc5O4)[C@H]4CCCC[C@H]43)nc(N)c2cc1OC (relative stereo) [CYCLODOXAZOSIN]	850	7.21	570	0.17	960		1460		8.3		2.82	> 10000	1860	0.417	EC50 (PC-3 [1]): 1860 nM; EC50 (LNCaP [3]): 1420 nM; EC50 (DU-145 [5]): 2600 nM; Activity (PC-3 [15]): Active; EC50 (NHDF [7]): > 10000 nM; Activity (PC-3 [16]): Active; Activity (PC-3 [17]): Active; Kb [18]: 40.7 nM; Activity (PC-3 [19]): Active; Activity (PC-3 [20]): Dose-dependent effect; Activity (PC-3 [21]): 21%
